Source: ChEMBL document CHEMBL1128557, “Synthesis, antitumor activity, and chemical properties of silaplatin and related platinum (II) and platinum (IV) complexes derived from beta-silyl amines” (J Med Chem, 1995)

Tests used:
[1] = system: Tumor Cell line; experiment: Evaluated in vitro for the log10 molecular concentration that caused […] tumor growth of 60 human tumor cell lines.; format: functional, cell-based
Summary of the method: (§1)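 Cells preincubated 24 h, then exposed to the agent at five 10-fold dilutions (0.01–100 μM for the platinum complexes) for 48 h. Cells fixed in situ and stained; solubilized stain read spectrophotometrically. Panel of leukemia, non-small-cell lung, ovarian and renal lines. Log GI50 or TGI taken per cell line in one experiment, then averaged across lines.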

[2] = system: Tumor Cell line; experiment: Evaluated in vitro for the log10 molecular concentration that caused 50 % inhibition of tumor growth of 60 human tumor cell lines; format: functional, cell-based; summary of the method: as §1
[3] = system: Tumor Cell line; experiment: The compound was evaluated in vitro for the log10 molecular concentration that caused 50 % of 60 human tumor cell line kills; format: ADME, cell-based
Summary of the method: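 Human tumor cell lines (leukemia, non-small-cell lung, ovarian, renal) were preincubated 24 h. Platinum complexes were then added as five 10-fold dilutions, 0.01–100 μM, for 48 h, followed by in situ fixation and staining, with solubilized stain read spectrophotometrically. Log LC50 (50% cell kill) was averaged across cell lines within one experiment.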

GI50 [2] [µM] | Substance | TGI [1] [µM] | Log LC50 [3]
4.17 | [Bis(aminomethyl)pentamethylenesilane]tetrachloropaltinum(IV) [listing 1 of 2 here] | 50.1 | –
– | [Bis(aminomethyl)ethylmethylsilane]tetrachloroplatinum(IV) | – | > -4.02
– | [Bis(aminomethyl)pentamethylenesilane]dichloropaltinum(II) | – | > -4.01
– | [Bis(aminomethyl)diethylsilane]tetrachloroplatinum(IV) | – | > -4.02
– | cis-Bis[[(trimethylsilyl)methyl]amino]tetrachloroplatinum(IV) | – | > -4.06
– | [Bis(aminomethyl)pentamethylenesilane]tetrachloropaltinum(IV) [listing 2 of 2 here] | – | > -4.01
